Activity calls are given as the source filed them. The calls are words filed in the database; no cut-off is given here.
Experiments:
[1] = Inhibition of Saccharomyces cerevisiae alpha-glucosidase using 4-NPGP substrate assessed as reduction in 4-nitrophenol release pre-incubated for 10 mins before substrate addition by microplate reader based assay
How it was run: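 Test compound at 0 to 100 µM premixed with enzyme in 100 mM phosphate buffer, pH 7.0, and held 30 °C for 10 min. Then 12.5 mM 4-NPGP (stock) added and 4-nitrophenol release read at 405 nm. IC50 is the concentration inhibiting 50% of α-glucosidase activity.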

[2] = Antioxidant activity assessed as DPPH radical scavenging activity incubated for 5 mins by microplate spectrophotometry; type: physicochemical
[3] = Antioxidant activity assessed as DPPH radical scavenging activity; type: physicochemical
How it was run: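 Compound dissolved in MeOH (0 to 100 µM), mixed with 0.1 mM DPPH, 150 µL final mixture, 37 °C for 5 min; absorbance at 517 nm; IC50 derived from DPPH scavenging.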

[4] = Inhibition of Saccharomyces cerevisiae alpha-glucosidase
How it was run: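 Compound (0 to 100 µM) premixed with 100 mM phosphate buffer pH 7.0, 30 °C for 10 min; 12.5 mM 4-nitrophenyl glucopyranoside substrate then added; 4-nitrophenol release read at 405 nm; resveratrol and quercetin as positive controls; IC50 = concentration giving 50% inhibition.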

Saccharomyces cerevisiae [5] = assay: Mixed type inhibition of Saccharomyces cerevisiae alpha-glucosidase using 4-NPGP substrate assessed as reduction in 4-nitrophenol release pre-incubated for 10 mins before substrate addition by Dixon plot analysis
[6] = Mixed type inhibition of Saccharomyces cerevisiae alpha-glucosidase using 4-NPGP substrate assessed as equilibrium constant for binding to enzyme-4-NPGP complex by measuring reduction in 4-nitrophenol release pre-incubated for 10 mins before substrate addition by Dixon plot analysis
Saccharomyces cerevisiae [7] = assay: Mixed type inhibition of Saccharomyces cerevisiae alpha-glucosidase using 4-NPGP substrate assessed as reduction in 4-nitrophenol release pre-incubated for 10 mins before substrate addition by Lineweaver-Burk plot analysis
How it was run: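 Double-reciprocal (Lineweaver-Burk) analysis of initial velocities, taken as A405 rate/min, across increasing 4-NPGP concentrations. Inhibitor present at 0, 0.25, 0.5 and 1.0 µM. Run in pH 7.0 phosphate buffer at 30 °C to assign inhibition mode.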

[8] = Mixed type inhibition of Saccharomyces cerevisiae alpha-glucosidase using 4-NPGP substrate assessed as equilibrium constant for binding to enzyme by measuring reduction in 4-nitrophenol release pre-incubated for 10 mins before substrate addition by Dixon plot analysis

SMILES: Oc1cc(Br)c(-c2cc3c(Br)ccc(O)c3o2)cc1O
- IC50 [1]: 6.4 µM
- IC50 [2]: 7.8 µM

SMILES: Oc1cc(-c2cc3ccccc3o2)cc(O)c1O
- IC50 [1]: 8.2 µM
- IC50 [2]: 10.8 µM

SMILES: O=c1c(O)c(-c2ccc(O)c(O)c2)oc2cc(O)cc(O)c12 [QUERCETIN]
- IC50 [1]: 6.6 µM
- IC50 [2]: 6 µM
- IC50 [3]: 9.1 µM
- IC50 [4]: 5.3 µM

SMILES: Oc1cc(Br)c(-c2cc3ccccc3o2)cc1O
- IC50 [1]: 7.7 µM
- IC50 [2]: 33.8 µM

SMILES: Oc1cc(-c2cc3c(Br)ccc(O)c3o2)c(Br)c(O)c1O
- IC50 [1]: 12.4 µM
- IC50 [2]: 19.4 µM

SMILES: COc1cc(-c2cc3cc(Br)cc(OC)c3o2)cc(OC)c1OC
- IC50 [1]: > 100 µM
- IC50 [2]: > 100 µM

SMILES: CCOC(=O)/C=C/c1cc(OC)c(OC)cc1-c1cc2cccc(OC)c2o1
- IC50 [1]: > 100 µM
- IC50 [2]: > 100 µM

SMILES: COc1cc(Br)c(-c2cc3cccc(OC)c3o2)cc1OC
- IC50 [1]: > 100 µM
- IC50 [2]: > 100 µM

SMILES: CCOC(=O)/C=C/c1cc(O)c(O)cc1-c1cc2cccc(O)c2o1
- IC50 [1]: 5.5 µM
- IC50 [2]: 26.2 µM

SMILES: CCOC(=O)/C=C/c1cc(O)c2oc(-c3ccc(O)c(O)c3)cc2c1
- IC50 [1]: 23.8 µM
- IC50 [2]: 25.4 µM

SMILES: Oc1cc(Br)c(-c2cc3cccc(O)c3o2)cc1O
- IC50 [1]: 7.1 µM
- IC50 [2]: 20.6 µM

SMILES: CCOC(=O)/C=C/c1cc(O)c2oc(-c3cc(O)c(O)c(O)c3)cc2c1
- IC50 [1]: 2 µM
- inhibition (Saccharomyces cerevisiae [5]): Active
- Ki [6]: 11.8 µM
- IC50 [2]: 11.7 µM
- inhibition (Saccharomyces cerevisiae [7]): Active
- Ki [8]: 3.19 µM

SMILES: COc1ccc(-c2cc3cccc(OC)c3o2)cc1OC
- IC50 [1]: > 100 µM
- IC50 [2]: > 100 µM

SMILES: Oc1cc(-c2cc3ccccc3o2)c(Br)c(O)c1O
- IC50 [1]: 8.5 µM
- IC50 [2]: 18 µM

SMILES: Oc1ccc(-c2cc3cccc(O)c3o2)cc1O
- IC50 [1]: 1.9 µM
- inhibition (Saccharomyces cerevisiae [5]): Active
- Ki [6]: 13.7 µM
- IC50 [2]: 18.5 µM
- inhibition (Saccharomyces cerevisiae [7]): Active
- Ki [8]: 4.21 µM

SMILES: Oc1ccc(-c2cc3cc(Br)cc(O)c3o2)cc1
- IC50 [1]: 29.8 µM
- IC50 [2]: > 100 µM

SMILES: Oc1cc(-c2cc3cccc(O)c3o2)cc(O)c1O
- IC50 [1]: 9.2 µM
- IC50 [2]: 12.8 µM

SMILES: Oc1ccc(-c2cc3c(Br)ccc(O)c3o2)cc1O
- IC50 [1]: 6.4 µM
- IC50 [2]: 18.4 µM

SMILES: Oc1cc(-c2cc3cc(Br)cc(O)c3o2)cc(O)c1O
- IC50 [1]: 3 µM
- IC50 [2]: 14.6 µM

SMILES: Oc1ccc(-c2cc3cc(Br)cc(O)c3o2)cc1O
- IC50 [1]: 7.5 µM
- IC50 [2]: 28.6 µM

SMILES: Oc1ccc(/C=C/c2cc(O)cc(O)c2)cc1 [RESVERATROL]
- IC50 [1]: 31.1 µM
- IC50 [2]: 63.5 µM
- IC50 [3]: 38 µM
- IC50 [4]: 27.9 µM

SMILES: CCOC(=O)/C=C/c1ccc(O)c2oc(-c3ccc(O)c(O)c3)cc12
- IC50 [1]: 8.9 µM
- IC50 [2]: 16.8 µM

From ChEMBL document CHEMBL3407387, “Antioxidant activity and inhibition of α-glucosidase by hydroxyl-functionalized 2-arylbenzo[b]furans” (Eur J Med Chem, 2015)
